Laboratory results taken from ChEMBL document CHEMBL1157953, “Antiviral flavans from the leaves of Pithecellobium clypearia” (J Nat Prod, 2006).
In brackets after ≈: the same amount, converted by molar mass.

Key:
[1] = Selectivity index, CC50 for human Hep2 cells to IC50 for Cox B3 virus; type: functional, HEp-2
Summary of the method: (§1)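 SI = CC50/IC50. CC50 came from an MTT assay: confluent monolayers were exposed in triplicate to sample dilutions for 3 days, then MTT was added for 3 h, formazan was dissolved in DMSO, and OD was read at 540/690 nm. CC50 is the concentration cutting viable cells to 50% of control. IC50 came from the CPE reduction assay in the matching cell line.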

[2] = Selectivity index, CC50 for MDCK cells to IC50 for influenza A virus H1N1 A/NWS/33; type: functional; summary of the method: as §1
[3] = Selectivity index, CC50 for african green monkey Vero cells to IC50 for HSV1 15577; type: functional; summary of the method: as §1
[4] = Cytotoxicity against african green monkey Vero cells after 3 days by MTT reduction assay; type: cell-based; settings: chlorocebus sabaeus
Summary of the method: (§2)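 Serial sample dilutions (from 40 mg/mL DMSO stock; top test concentration 1000 µg/mL in maintenance medium, 1% FBS with gentamicin) added in triplicate to confluent monolayers, 37 °C, 5% CO2. After 3 days MTT added for 3 h; formazan dissolved in DMSO, OD read at 540 and 690 nm. CC50 = concentration reducing viable cells to 50% of medium control.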

[5] = Cytotoxicity against human Hep2 cells after 3 days by MTT reduction assay; type: cell-based, HEp-2; summary of the method: as §2
[6] = Selectivity index, CC50 for human Hep2 cells to IC50 for RSV Long; type: functional, HEp-2; summary of the method: as §1
[7] = system: Respiratory syncytial virus; assay: Antiviral activity against RSV Long in human Hep2 cells assessed as reduction of virus induced cytopathic effect; type: functional, organism-based; settings: HEp-2
Summary of the method: (§3)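 CPE reduction assay: confluent monolayers received 0.1 mL of 100 TCID50 virus simultaneously with 0.1 mL of serial 2-fold sample dilutions. Samples were dissolved in DMSO, then diluted into maintenance medium (MEM, 1% FBS, gentamicin, L-glutamine). Incubation at 37 °C, 5% CO2 for 4-6 days. CPE was scored 0-4 against virus and cell controls. IC50 is the concentration halving CPE, estimated from plots.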

Human alphaherpesvirus 1 = assay: Antiviral activity against HSV1 15577 in african green monkey Vero cells assessed as reduction of virus induced cytopathic effect; type: functional, organism-based; settings: Human alphaherpesvirus 1, Vero; summary of the method: as §3
Coxsackievirus B3 = assay: Antiviral activity against Cox B3 virus in human Hep2 cells assessed as reduction of virus induced cytopathic effect; type: functional, organism-based; settings: Enterovirus B, HEp-2; summary of the method: as §3
[8] = Cytotoxicity against MDCK cells after 3 days by MTT reduction assay; type: cell-based, Canis lupus familiaris; settings: dog; summary of the method: as §2

Row | Structure (SMILES) | Ratio CC50/IC50 [1] | Ratio CC50/IC50 [2] | Ratio CC50/IC50 [3] | CC50 at 72 h [4] | MNTC at 72 h ([4]; read-out: MNCC) | CC50 at 72 h [5] | MNTC at 72 h ([5]; read-out: MNCC) | Ratio CC50/IC50 [6] | IC50 [7] | IC50 (Human alphaherpesvirus 1) | IC50 (Coxsackievirus B3) | CC50 at 72 h [8] | MNTC at 72 h ([8]; read-out: MNCC)
1 | O=C(Oc1cc(O)c2c(c1)OC(c1cc(O)c(O)c(O)c1)CC2)c1cc(O)c(O)c(O)c1 (stereo not drawn) | 7.6 | 7 | 4 | 120 µg/mL (≈ 271 µM) | 31.3 µg/mL | 95 µg/mL (≈ 215 µM) | 25 µg/mL | 19 | 5 µg/mL (≈ 11.3 µM) | 30 µg/mL (≈ 67.8 µM) | 12.5 µg/mL (≈ 28.3 µM) | 110 µg/mL (≈ 249 µM) | 62.5 µg/mL
2 | Nc1nc2c(ncn2COCCO)c(=O)[nH]1 [ACYCLOVIR] | – | – | >2000 | > 500 µg/mL | – | – | – | – | – | 0.25 µg/mL (≈ 1.11 µM) | 25 µg/mL (≈ 111 µM) | – | –
3 | NC(=O)c1ncn([C@@H]2O[C@H](CO)[C@@H](O)[C@H]2O)n1 [RIBAVIRIN] | – | – | – | – | – | – | – | – | 3 µg/mL (≈ 12.3 µM) | – | – | – | –
